ChEMBL document CHEMBL1126198, “A new class of high affinity ligands for the neurokinin A NK2 receptor: psi (CH2NR) reduced peptide bond analogues of neurokinin A4-10” (J Med Chem, 1992)
Starred links: 1 amine or outer side, 2 acyl side, 3 side chain; linkers in the order of their positions; H or OH if unused. Non-standard residues stand in square brackets, D forms with d. Residues, ends and D or L forms follow the SMILES beside them. *: point of attachment. X3 = N[C@@H](CC(=O)O)C(=O)N[C@@H](CO)CN([C@@H](Cc1ccccc1)C(=O)[*:2])[*:1]; Leuψ(CH2NH)PheNH2 = CC(C)C[C@@H](CN[C@@H](Cc1ccccc1)C(N)=O)N*; X9 = CC(C)CC(=O)N(C[C@H](CC(C)C)N*)[C@@H](CC(C)C)C(N)=O; X7 = CCCN(C[C@H](CC(C)C)N*)[C@@H](Cc1ccccc1)C(N)=O; X4 = CC(C)C[C@H](NC(=O)[C@H](CC(C)C)NCCN*)C(N)=O; X2 = CCN(C[C@H](CC(C)C)N*)[C@@H](CC(C)C)C(N)=O; X8 = CC(C)C[C@@H](CN(C)[C@@H](CC(C)C)C(N)=O)N*; X6 = CC(C)C[C@H](NC[C@H](Cc1ccccc1)N*)C(N)=O; X1 = CC(C)C[C@@H](CN[C@@H](CC(C)C)C(N)=O)N*; X5 = O=C(O)CCCN([C@@H](CO)C(=O)[*:2])[*:1]; βAla = NCCC(=O)O

Experiments:
[1] = target: T1, Substance-K receptor (Mesocricetus auratus, UniProt P51144); assay: Competitive inhibition of [125I]NKA binding to hamster urinary bladder Tachykinin receptor 2; assay type: single protein
T1 sequence (P51144 whole entry): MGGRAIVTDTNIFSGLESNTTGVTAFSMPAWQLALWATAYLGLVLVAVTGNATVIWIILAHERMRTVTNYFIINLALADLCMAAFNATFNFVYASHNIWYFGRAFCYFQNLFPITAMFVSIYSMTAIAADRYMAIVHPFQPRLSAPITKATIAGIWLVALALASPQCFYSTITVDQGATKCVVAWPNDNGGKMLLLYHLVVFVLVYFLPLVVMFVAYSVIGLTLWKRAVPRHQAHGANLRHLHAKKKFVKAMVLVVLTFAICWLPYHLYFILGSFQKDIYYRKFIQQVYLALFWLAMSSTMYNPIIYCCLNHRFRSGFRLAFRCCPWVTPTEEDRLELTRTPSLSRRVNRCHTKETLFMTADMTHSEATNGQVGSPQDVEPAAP

[2] = test system: Cricetinae gen. sp.; assay: Compound was evaluated for the competitive antagonism of NKA-stimulated PI (phosphatidylinositol) turnover in hamster urinary bladder tissue using [3H]inositol as radioligand; assay type: functional; conditions: read-out: pA2 (converted)
In short: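 Chopped hamster bladder labeled 1 h at 37 °C with [3H]myo-inositol. Assay run at room temperature in Krebs-HEPES (20 mM). Total inositol phosphates isolated on ion-exchange columns eluted sequentially, starting with water. PI turnover ratio = inositol phosphates cpm / organic extraction phase cpm. Basal level taken without NKA; maximum stimulation with 1 μM NKA. Mean ± SEM of separate experiments.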

IC50 [1]	Compound	Kb [2]
> 10000 nM	CC(C)C[C@H](NC(=O)[C@H](CC(C)C)NC(=O)CNC(=O)[C@@H](NC[C@H](Cc1ccccc1)NC(=O)[C@H](CO)NC(=O)[C@@H](N)CC(=O)O)C(C)C)C(N)=O	–
5660 nM	CC(C)C[C@H](NC(=O)[C@H](CC(C)C)NC(=O)CNC[C@@H](NC(=O)[C@H](Cc1ccccc1)NC(=O)[C@H](CO)NC(=O)[C@@H](N)CC(=O)O)C(C)C)C(N)=O	–
136 nM	CC(C)C[C@H](NC(=O)[C@H](CC(C)C)NC(=O)CNC(=O)[C@@H](NC(=O)[C@H](Cc1ccccc1)NC(=O)[C@H](CO)NC(=O)[C@@H](N)CC(=O)O)C(C)C)C(N)=O	–
> 10000 nM	CC(C)C[C@H](NC(=O)[C@H](CC(C)C)NCCNC(=O)[C@@H](NC(=O)[C@H](Cc1ccccc1)NC(=O)[C@H](CO)NC(=O)[C@@H](N)CC(=O)O)C(C)C)C(N)=O (H-DSFV-X4)	–
115 nM	CC(C)C[C@@H](CN[C@@H](CC(C)C)C(N)=O)NC(=O)CNC(=O)[C@@H](NC(=O)[C@H](Cc1ccccc1)NC(=O)[C@H](CO)NC(=O)[C@@H](N)CC(=O)O)C(C)C (H-DSFVG-X1)	200 nM
277 nM	CCN(C[C@H](CC(C)C)NC(=O)CNC(=O)[C@@H](NC(=O)[C@H](Cc1ccccc1)NC(=O)[C@H](CO)NC(=O)[C@@H](N)CC(=O)O)C(C)C)[C@@H](CC(C)C)C(N)=O (H-DSFVG-X2)	–
> 10000 nM	CC(C)C[C@H](NC[C@H](Cc1ccccc1)NC(=O)CNC(=O)[C@@H](NC(=O)[C@H](Cc1ccccc1)NC(=O)[C@H](CO)NC(=O)[C@@H](N)CC(=O)O)C(C)C)C(N)=O (H-DSFVG-X6)	–
193 nM	CC(C)C[C@@H](CN(C)[C@@H](CC(C)C)C(N)=O)NC(=O)CNC(=O)[C@@H](NC(=O)[C@H](Cc1ccccc1)NC(=O)[C@H](CO)NC(=O)[C@@H](N)CC(=O)O)C(C)C (H-DSFVG-X8)	–
162 nM	CC(C)CC(=O)N(C[C@H](CC(C)C)NC(=O)CNC(=O)[C@@H](NC(=O)[C@H](Cc1ccccc1)NC(=O)[C@H](CO)NC(=O)[C@@H](N)CC(=O)O)C(C)C)[C@@H](CC(C)C)C(N)=O (H-DSFVG-X9)	–
9 nM	CC(C)C[C@@H](CN[C@@H](Cc1ccccc1)C(N)=O)NC(=O)CNC(=O)[C@@H](NC(=O)[C@H](Cc1ccccc1)NC(=O)[C@H](CO)NC(=O)[C@@H](N)CC(=O)O)C(C)C (H-DSFVG-{Leuψ(CH2NH)PheNH2})	–
108 nM	CC(C)C[C@@H](CN[C@@H](CC(C)C)C(N)=O)NC(=O)CCNC(=O)[C@@H](NC(=O)[C@H](Cc1ccccc1)NC(=O)[C@H](CO)NC(=O)[C@@H](N)CC(=O)O)C(C)C (H-DSFV[βAla]-X1)	–
1 nM	CCCN(C[C@H](CC(C)C)NC(=O)CCNC(=O)[C@@H](NC(=O)[C@H](Cc1ccccc1)NC(=O)[C@H](CO)NC(=O)[C@@H](N)CC(=O)O)C(C)C)[C@@H](Cc1ccccc1)C(N)=O (H-DSFV[βAla]-X7)	–
10 nM	CC(C)C[C@@H](CN[C@@H](Cc1ccccc1)C(N)=O)NC(=O)CCNC(=O)[C@@H](NC(=O)[C@H](Cc1ccccc1)NC(=O)[C@H](CO)NC(=O)[C@@H](N)CC(=O)O)C(C)C (H-DSFV[βAla]-{Leuψ(CH2NH)PheNH2})	–
> 10000 nM	CC(C)C[C@H](NC(=O)[C@H](CC(C)C)NC(=O)CNC(=O)[C@@H](NC(=O)[C@H](Cc1ccccc1)NC[C@H](CO)NC(=O)[C@@H](N)CC(=O)O)C(C)C)C(N)=O (H-[X3]VGLL-NH2)	–
1650 nM	CC(C)C[C@H](NC(=O)[C@H](CC(C)C)NC(=O)CNC(=O)[C@@H](NC(=O)[C@H](Cc1ccccc1)NC(=O)[C@H](CO)NCCCC(=O)O)C(C)C)C(N)=O (H-[X5]FVGLL-NH2)	–
1 nM	CSCC[C@H](NC(=O)[C@H](CC(C)C)NC(=O)CNC(=O)[C@@H](NC(=O)[C@H](Cc1ccccc1)NC(=O)[C@H](CO)NC(=O)[C@H](CC(=O)O)NC(=O)[C@@H](NC(=O)[C@H](CCCCN)NC(=O)[C@@H](N)Cc1cnc[nH]1)[C@@H](C)O)C(C)C)C(N)=O [NEUROKININ A]	–
148 nM	CSCC[C@H](NC(=O)[C@H](CC(C)C)NC(=O)CNC(=O)[C@H](Cc1ccccc1)NC(=O)[C@H](Cc1ccccc1)NC(=O)[C@H](CCC(N)=O)NC(=O)[C@H](CCC(N)=O)NC(=O)[C@@H]1CCCN1C(=O)[C@H](CCCCN)NC(=O)[C@@H]1CCCN1C(=O)[C@@H](N)CCCN=C(N)N)C(N)=O [SUBSTANCE P]	–

Compound	IC50 [1]	Kb [2]
CSCC[C@H](NC(=O)[C@H](CC(C)C)NC(=O)CNC(=O)[C@@H](NC(=O)[C@H](Cc1ccccc1)NC(=O)[C@H](CO)NC(=O)[C@@H](N)CC(=O)O)C(C)C)C(N)=O	6 nM	–
